Bioassay records as filed in PubChem.
Many of the other results were omitted from the sample, so hits are more common in it than they were.
DAT uptake mod: changed hDAT dopamine uptake under cocaine IC80, either direction, primary screen, cocaine antagonist project, cell-based, LLC-PK1 hDAT, [14C]-dopamine uptake, MLSMR; B-score at 10 µM; LLC-PK1 hDAT cells, [14C]-dopamine uptake with cocaine IC80; actives deviate in either direction; hit rate 1.3% among 110,000; Sodium-dependent dopamine transporter (Homo sapiens), Q01959; AID 449768, 2010;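 active = Z score or B-score, a plate-position-corrected score, falls beyond the plate's 99.7% confidence bounds, in either direction; inactive = both scores lie inside the 99.7% bounds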
Target sequence (Q01959 whole entry, looked up): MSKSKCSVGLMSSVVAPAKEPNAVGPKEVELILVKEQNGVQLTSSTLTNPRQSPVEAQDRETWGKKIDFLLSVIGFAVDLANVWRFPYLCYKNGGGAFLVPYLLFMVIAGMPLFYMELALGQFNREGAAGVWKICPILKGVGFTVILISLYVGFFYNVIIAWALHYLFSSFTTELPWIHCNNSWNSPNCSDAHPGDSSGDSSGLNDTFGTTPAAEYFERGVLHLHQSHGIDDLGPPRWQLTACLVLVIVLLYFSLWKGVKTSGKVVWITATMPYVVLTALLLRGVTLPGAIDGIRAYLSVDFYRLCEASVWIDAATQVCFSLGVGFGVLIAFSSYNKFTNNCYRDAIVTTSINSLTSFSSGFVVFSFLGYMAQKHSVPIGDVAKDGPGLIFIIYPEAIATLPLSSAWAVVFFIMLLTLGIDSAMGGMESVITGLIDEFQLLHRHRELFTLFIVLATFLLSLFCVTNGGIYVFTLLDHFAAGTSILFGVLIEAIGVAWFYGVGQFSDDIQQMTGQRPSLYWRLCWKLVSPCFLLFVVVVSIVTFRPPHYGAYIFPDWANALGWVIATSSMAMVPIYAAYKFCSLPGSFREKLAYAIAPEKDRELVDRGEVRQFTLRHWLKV
AP ELISA ortho: alternative complement pathway inhibitors, primary screen, biochemical, ELISA, human serum, orthogonally pooled compounds; LPS-coated ELISA, C3 deposition; tested in compound mixtures; hit rate 0.08% among 62,000; AID 1235, 2008; inhibition, % at 5 µM;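 active = inhibition above 30% in each of the two pooled mixtures holding the compound, so the lower value exceeds 30%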
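Test system – human serum alternative complement pathway, C3 deposition on LPS-coated wells · Buffer or medium – diluted human serum in Mg2+-EGTA GVB++ · Compound dosing – 5 µM each compound, pools of ten, 50 µM per pool · Schedule – 1 h serum-compound exposure at 37 °C · Measured by – Anti-C3 ELISA, OD 450 nm · Read-out basis – percent inhibition of C3 deposition onto LPS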
D1 mod: D1 CRE-luciferase signal change, two-sided – cell-based, HEK293 D1, dopamine EC30, D1 allosteric modulator project, primary screen; dopamine EC30 potentiation; actives deviate in either direction; B-score at 10 µM; hit rate 5.9% among 58,000; AID 641, 2007;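 active = luminescence count or its row- and column-corrected plate score outside the 99.7% band of the plate's sample wells, on either side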
WNV NS2B-NS3 inh: inhibitors of WNV NS2B-NS3 protease, primary screen, biochemical, fluorogenic substrate | hit rate 0.18% among 65,000 | Genome polyprotein (West Nile virus), P06935 | z-score (no concentration beside the values) | fluorogenic substrate Ex360/Em465; hits give low values | AID 577, 2007; in the data active = z-score below about -3
Of the large screens only hits and unclear results are named; the others gave an inactive call.

Cc1cc(Nc2ccc(Br)c(C)c2)n2nc(C)nc2n1	none (no result: D1 mod)
Cn1c2c(c(=O)n(C)c1=O)C(CC(=O)Nc1ccccc1)C(=O)N2 (stereo unspecified)	DAT uptake mod -7.9
COc1ccc(-c2nsc3c(N4CCCC4)ncnc23)cc1	D1 mod -4.38
Cc1ccc(COc2ccsc2-c2n[nH]c(=S)n2C)cc1	none (no result: AP ELISA ortho, D1 mod, WNV NS2B-NS3 inh)
C#CCNC(=O)C1=C[C@H](C)[C@@H](CCCO)[C@H](OCC)O1	none (no result: AP ELISA ortho, D1 mod, WNV NS2B-NS3 inh)
Cc1ccc(C(=O)Nc2nc3ccccc3s2)s1	D1 mod -5.8 (no result: DAT uptake mod)
COc1cccc(C=Nc2cc(C)on2)c1O	none
O=C(O)CCC(=O)Nc1nnc(C(F)(F)F)s1	none
C#CCNC(=O)C1=C[C@@H](c2coc3ccccc3c2=O)C[C@@H](OCc2ccc(CO)cc2)O1	none (no result: AP ELISA ortho, D1 mod, WNV NS2B-NS3 inh)
COCC(C)NC(=O)NC1(C(F)(F)F)Oc2ccc(Cl)cc2O1 (stereo unspecified)	DAT uptake mod -3.16
CC1CCCN(C(=O)CSCC(=O)N=c2sc3ccccc3n2C)C1 (stereo unspecified)	DAT uptake mod 2.69
COc1ccc(-c2nc3cc(NC(=O)Cc4ccc(OC)c(OC)c4)ccc3o2)cc1	D1 mod -3.93
CCOC(=O)c1c(N)sc(C(=O)Nc2ccc3c(c2)OCO3)c1C	D1 mod -4.37
Cc1ccc(-c2nnc(COc3cccc(-n4cnnn4)c3)o2)cc1	DAT uptake mod -11 (no result: D1 mod)
Cc1ccc2c(CC(=O)Nc3sccc3C(N)=O)coc2c1	none (no result: DAT uptake mod)
Fc1ccc(CN2CCCCCCC2)cc1	none (no result: AP ELISA ortho, D1 mod, WNV NS2B-NS3 inh)
C=C1CCN([C@@H](C)C(=O)NCc2ccc(Cl)cc2)S(=O)(=O)c2ccccc21	none (no result: AP ELISA ortho, D1 mod, WNV NS2B-NS3 inh)
COC(=O)c1ccc(-c2nc3ccccc3o2)cc1	none (no result: DAT uptake mod)
O=C(NCCc1c[nH]c2ccccc12)c1ccc(S(=O)(=O)NCc2ccco2)cc1	DAT uptake mod -7.67
CCCCN1C(=O)C(=O)NC[C@@H]1CCCCN	none (no result: AP ELISA ortho, D1 mod, WNV NS2B-NS3 inh)
CCCOC(=O)Cc1n[nH]c(=O)[nH]c1=O	DAT uptake mod -2.21 (no result: D1 mod)
Cc1cccc(NC(=O)C2CC(O)CN2C(=O)OCc2ccccc2)c1 (stereo unspecified)	D1 mod -3.9
Cc1cccc(Nc2nnc(-c3ccc(C(=O)N4C[C@H]5C[C@H](C4)c4cccc(=O)n4C5)cc3)c3ccccc23)c1	DAT uptake mod 1.8 (no result: AP ELISA ortho, D1 mod, WNV NS2B-NS3 inh)
O=C(CCl)Nc1ccc(Oc2cnc3ccccc3n2)cc1	none (no result: AP ELISA ortho, D1 mod, WNV NS2B-NS3 inh)
COC(=O)c1cccc(S(=O)(=O)N2CCN(c3nc4ccccc4s3)CC2)c1	D1 mod -2.77
COCCn1c(SCC(=O)N2CC(=O)Nc3ccccc32)nnc1-c1ccoc1C	none (no result: AP ELISA ortho, D1 mod, WNV NS2B-NS3 inh)
O=C(C1CCCN(S(=O)(=O)c2cccc3cccnc23)C1)N1CCN(c2ccc(F)cc2)CC1 (stereo unspecified)	D1 mod -2.32
CCOc1ccc(OCC)c(NC(=O)CN2CCN(c3cccc(C)c3C)CC2)c1	none (no result: D1 mod)
COc1cc([N+](=O)[O-])cc(CN2CCCCC2)c1O	DAT uptake mod -1.2 (no result: AP ELISA ortho, D1 mod, WNV NS2B-NS3 inh)
O=C(c1cc2c(=O)oc3ccccc3c2s1)N1CCOCC1	D1 mod -4.6
CCc1nc(NCCN2CCOCC2)c2oc3ccccc3c2n1	D1 mod 3.17
CCc1nn(CC(=O)NCCCN(CC)Cc2ccccc2)c(=O)c2cc3sccc3n12	D1 mod -4.58
COc1cc(C2NC(C(=O)O)CS2)ccc1OCc1ccccc1C#N (stereo unspecified)	D1 mod -2.8
Nc1c(N2CCOCC2)cc(Cl)c2nonc12	D1 mod -4.8
CCCn1nc(NC(=O)c2cccs2)c2cc3ccccc3nc21	none (no result: AP ELISA ortho, D1 mod, WNV NS2B-NS3 inh)
CC(=O)C1=C(O)CCC1=N	AP ELISA ortho 39
CCNc1nc(NCC)nc(OCCOC(C)=O)n1	none (no result: AP ELISA ortho, D1 mod, WNV NS2B-NS3 inh)
CC1CC(C)CN(C(=O)c2cc3c(s2)CCC3)C1 (stereo unspecified)	none (no result: AP ELISA ortho, D1 mod, WNV NS2B-NS3 inh)
CN1CCc2c(sc3nc(SCC(N)=O)n(-c4ccccc4)c(=O)c23)C1	none
CC1CCCCN1C(=O)c1ccc(C(=O)N2CCCCC2C)cc1 (stereo unspecified)	none
CN1CCN(CCCNc2nc3ccccc3c3nc(-c4ccccc4)nn23)CC1	D1 mod 5.95 (no result: DAT uptake mod)
Fc1cccc2sc(Nc3nnc(-c4ccco4)o3)nc12	D1 mod -2.7
CC(=O)N(Cc1cc2ccc(C)c(C)c2n2nnnc12)C1CCCC1	none (no result: DAT uptake mod)
CCOc1ccc(N2CC(C(=O)Nc3ccccc3F)CC2=O)cc1 (stereo unspecified)	none
Cc1cc(OC(=O)c2c(C)cc(OC(=O)c3c(C)cc(O)cc3O)cc2O)cc(O)c1C(=O)O	none (no result: AP ELISA ortho, D1 mod, WNV NS2B-NS3 inh)
COc1ccc(OC)c(S(=O)(=O)NCc2csc(-c3ccccc3)n2)c1	DAT uptake mod 2.43 (no result: AP ELISA ortho)
Cn1c(=O)c2c3c(sc2n2c(SCC(N)=O)nnc12)CC(C(C)(C)C)CC3 (stereo unspecified)	none (no result: AP ELISA ortho, D1 mod)
COc1ccc(/C=C/C(=O)Nc2ccccc2C(=O)O)cc1OC	D1 mod -7.8
Cc1ccc(-c2nc(CSCC(=O)N3CCCC3)c(C)o2)cc1	none (no result: AP ELISA ortho)
O=C(CN1CCC(O)(c2ccccc2F)CC1)NCCc1c[nH]c2ccccc12	none
COc1ccc(Cn2nnnc2CN(Cc2cc3cccc(C)c3[nH]c2=O)C2CCCC2)cc1	D1 mod -3.33
CC1CCCCN1C(=O)Cc1ccc(F)cc1 (stereo unspecified)	DAT uptake mod -8
COc1ccccc1Cn1c(CCCO)nc2ccccc21	none
COc1ccc(C(=O)N2CCC(N3CCN(c4ccccc4)CC3)CC2)cc1OC	none (no result: AP ELISA ortho, D1 mod)
Cc1ccc2c(c1)NC(=O)C(CC(=O)NCCCN1CCN(c3cc(Cl)ccc3C)CC1)O2 (stereo unspecified)	D1 mod -2.58
O=C(c1ccc(Cl)c(Cl)c1)N1CCC(=O)N(C(CO)Cc2ccccc2)CC1 (stereo unspecified)	none (no result: AP ELISA ortho, D1 mod, WNV NS2B-NS3 inh)
COC(=O)c1cc(NS(=O)(=O)c2ccc(NC(C)=O)cc2)cc(C(=O)OC)c1	none (no result: AP ELISA ortho, D1 mod, WNV NS2B-NS3 inh)
COc1cc([C@@H]2[C@H]3CNCC=C3C(C#N)=C(N)C2(C#N)C#N)ccc1OC(C)C	none (no result: D1 mod)
CCn1c(SCC(=O)Nc2ccc3c(c2)c2ccccc2n3CC)nnc1-c1ccco1	WNV NS2B-NS3 inh -3.01 (no result: DAT uptake mod)
Cc1cc(OCC(=O)Nc2ccncc2)ccc1Br	D1 mod -3.29
Cn1c(=O)[nH]c(=O)c2[nH]c(CN3CCN(Cc4ccccc4)CC3)nc21	D1 mod -4.28
COc1ccc(S(=O)(=O)N2CCN(C3CCN(Cc4ccccc4)CC3)CC2)cc1	DAT uptake mod -1.8
O=C(Nc1ccc(OC(=O)c2ccco2)cc1)c1ccco1	none
COc1ccccc1NC(=O)N(Cc1ccccc1)C1=NCC(C)S1 (stereo unspecified)	DAT uptake mod -3.7
COC(=O)C(Cc1ccc(OC(=O)c2ccccc2C)cc1)N1Cc2ccccc2C1=O (stereo unspecified)	DAT uptake mod 3.3 (no result: AP ELISA ortho, D1 mod, WNV NS2B-NS3 inh)
COCCNC(=O)c1c(CSc2ccccc2)noc1C(=O)NCc1ccccc1	none (no result: AP ELISA ortho, D1 mod, WNV NS2B-NS3 inh)
Cc1ccccc1N1C(=O)c2ccccc2NC1c1ccncc1 (stereo unspecified)	none (no result: AP ELISA ortho, D1 mod, WNV NS2B-NS3 inh)
CCN(CC)C(=O)c1[nH]cnc1C(=O)N[C@@H](C)C(=O)OC(C)(C)C	none (no result: AP ELISA ortho, D1 mod, WNV NS2B-NS3 inh)
